Measurements from different studies.
Lines come from different studies, so protocols differ.
Effect on: cell growth or viability

| Compound | cell line | test | conditions | IC50 [µM] |
| --- | --- | --- | --- | --- |
| COc1cc(N2CCC(N3CCN(C)CC3)CC2)ccc1Nc1ncc(Cl)c(Nc2ccccc2S(=O)(=O)C(C)C)n1 | Rh41 |  | 72 h | 0.07 |
| CN1C(=O)/C(=N\NC(=O)c2cc3ccccc3[nH]2)c2cc(Cl)ccc21 | ZR75 |  |  | 0.84 |
| COc1cc2c(Oc3ccc(NC(=O)C4(C(=O)Nc5ccc(F)cc5)CC4)cc3F)ccnc2cc1OCCCN1CCOCC1 | Rh41 |  | 72 h | 0.59 |
| CN1C(=O)/C(=N\NC(=O)c2cc3ccccc3[nH]2)c2ccccc21 | ZR75 |  |  | 1.53 |
| O=C(Nc1ccccc1)Nc1cccc(C(=O)Nc2ccc3[nH]ncc3c2)c1 | KM12 | ATP luminescence | 72 h | > 50 |
| CCCCC/C=C/C(=O)CCc1ccc(O)c(OC)c1 | COR-L23 | SRB |  | 16.2 |
| O=C(Nc1ccc(I)cc1)Nc1cccc(C(=O)Nc2ccc3[nH]ncc3c2)c1 | KM12 | ATP luminescence | 72 h | > 50 |
| O=C1Nc2ccc(F)cc2/C1=N/NC(=O)c1cc2ccccc2[nH]1 | ZR75 |  |  | > 30 |
| O=C(Nc1cccc(F)c1)Nc1cccc(C(=O)Nc2ccc3[nH]ncc3c2)c1 | KM12 | ATP luminescence | 72 h | 41.5 |
| Cc1[nH]c2ccccc2c1CCNCc1ccc(/C=C/C(=O)NO)cc1 | A2780C/P | crystal violet | 48 h | 0.0088 |
| O=C(Nc1cccc(C(=O)Nc2ccc3[nH]ncc3c2)c1)Nc1cccc(C(F)(F)F)c1 | KM12 | ATP luminescence | 72 h | 39.5 |
| CCC(C(=O)COc1c(F)c(F)cc(F)c1F)n1cc([C@@](C)(NCc2ccc3ncccc3c2)C2CCC2)nn1 (mixture of isomers) | BESM |  | 72 h | > 10 |
| C[C@H]1[C@@H](O)O[C@@H]2O[C@@]3(C)CC[C@H]4[C@H](C)CC[C@@H]1[C@@]24OO3 | Hep3B | CCK-8 | 48 h | > 50 |
| COc1cc(Nc2nccc(-c3cnn4nc(OC)ccc34)n2)cc(C(F)(F)F)c1 | CAKI-2 | ATP luminescence |  | 0.2 |
| O=C1Nc2ccccc2/C1=N/NC(=O)c1cc2ccccc2[nH]1 | ZR75 |  |  | 22.7 |
| O=C(/C=C/C=C/c1ccc2c(c1)OCO2)N1CCCCC1 | COR-L23 | SRB |  | 74.8 |

| Compound | cell line | test | conditions | IC50 [µM] |
| --- | --- | --- | --- | --- |
| CC(C)C[C@H](NC(=O)[C@H](Cc1ccccc1)NC(=O)c1cnccn1)B(O)O | CAKI-2 | ATP luminescence |  | 0.024 |
| O=C1Nc2ccc(Br)cc2/C1=N/NC(=O)c1cc2ccccc2[nH]1 | ZR75 |  |  | 21.9 |
| O=C(Nc1ccc(Cl)cc1)Nc1cccc(C(=O)Nc2ccc3[nH]ncc3c2)c1 | KM12 | ATP luminescence | 72 h | > 50 |
| CN1CCN(Cc2ccc(Nc3ncc(Cl)c(Nc4ccccc4S(=O)(=O)N(C)C)n3)cc2)CC1 | PSN1 |  |  | 0.006 |
| CCC(C(=O)COc1c(F)c(F)cc(F)c1F)n1cc([C@@](C)(NCc2ccc3ncccc3c2)C(C)C)nn1 (stereo partly shown) | BESM |  | 72 h | > 10 |
| O=C1NC(=NCc2cccs2)S/C1=C\c1ccc2ncccc2c1 | SR |  |  | 0.372 |
| [Fe+2].c1cc[cH-]c1.c1cc[cH-]c1 | BL2 | MTT | 48 h | > 100 |
| O=C(Nc1cccc(Cl)c1)Nc1cccc(C(=O)Nc2ccc3[nH]ncc3c2)c1 | KM12 | ATP luminescence | 72 h | > 50 |
| O=C(N/N=C1\C(=O)N(c2ccccc2)c2ccccc21)c1cc2ccccc2[nH]1 | ZR75 |  |  | 1.32 |
| CN1CCN(CC(=O)Nc2cccc(C(=O)Nc3ccc4[nH]ncc4c3)c2)CC1 | KM12 | ATP luminescence | 72 h | > 50 |
| Cc1cc(Nc2ncc(Cl)c(Nc3ccccc3S(=O)(=O)C(C)C)n2)c(OC(C)C)cc1C1CCNCC1 | Rh41 |  | 72 h | 0.35 |
| COc1cc(C2Oc3cc([C@H]4Oc5cc(O)cc(O)c5C(=O)[C@@H]4O)ccc3OC2CO)ccc1O (stereo partly shown) | Hep3B | CCK-8 | 72 h | 7.21 |
| CCCCC(C(=O)COc1c(F)c(F)cc(F)c1F)n1cc([C@](C)(CC(C)C)NCc2ccc3ncccc3c2)nn1 (stereo partly shown) | BESM |  | 72 h | > 10 |
| O=C(Nc1cccc(C(=O)Nc2ccc3[nH]ncc3c2)c1)Nc1ccccc1F | KM12 | ATP luminescence | 72 h | 48.3 |
| CC1=CC(C)(C)N(Cc2ccccc2)c2ccc(O)cc21 | Hep3B | MTT | 72 h | 5.2 |
